# KCNQ1 block = blocks the human KCNQ1 potassium channel; CHO-K1 KCNQ1, FluxOR thallium flux fluorescence; hits give high values; 1.3% of 310,000 active; AID 2642; B-score at 10 µM;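 active = compounds whose thallium flux B-score, printed positive for inhibition, exceeds three library SD while starting fluorescence stays within three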;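 note: channel opened by potassium depolarization with thallium stimulus after 20 min compound exposure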
# KCNK3 block = human KCNK3 channel inhibition, primary screen; O14649; CHO-KCNK3 thallium flux, FluxOR fluorescence; hits give low values; B-score at 10 µM; 0.84% of 340,000 active; AID 602410;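 active = B-score under library mean minus 4 SD, starting fluorescence ratio at most library mean plus 5 SD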;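 note: more negative B-score means stronger inhibition of thallium flux through KCNK3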
# Target sequence (O14649 whole entry, looked up): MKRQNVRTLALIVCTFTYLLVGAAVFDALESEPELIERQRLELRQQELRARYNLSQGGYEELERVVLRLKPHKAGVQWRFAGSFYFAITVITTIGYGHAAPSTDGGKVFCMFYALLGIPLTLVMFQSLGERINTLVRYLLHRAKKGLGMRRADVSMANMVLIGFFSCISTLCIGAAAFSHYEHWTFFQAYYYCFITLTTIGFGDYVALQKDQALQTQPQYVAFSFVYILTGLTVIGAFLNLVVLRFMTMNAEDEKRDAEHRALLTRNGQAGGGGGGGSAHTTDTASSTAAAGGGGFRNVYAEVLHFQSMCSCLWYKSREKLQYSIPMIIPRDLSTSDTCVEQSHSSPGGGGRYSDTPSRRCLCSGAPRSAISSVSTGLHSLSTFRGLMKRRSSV
# KCNQ1 act = potentiates or activates the human KCNQ1 potassium channel. P51787. CHO-K1 KCNQ1, thallium flux FluxOR fluorescence; hits give high values. B-score at 10 µM. 0.35% of 310,000 active. AID 2648;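 active = fluorescence ratio B-score, a plate-corrected score, at least three library SD, with initial intensity B-score within 5 SD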
#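 Medium – assay buffer, equal DMSO in all wells · Material – CHO-K1 cell line with stable KCNQ1 potassium channel expression · Signal – kinetic FluxOR thallium fluorescence, 10-s 1-Hz baseline, 110-s post-stimulus read · Compound – single concentration per compound, DMSO matched to controls · Schedule – 37 °C overnight plating, 90-min dark dye load, 20-min compound pretreatment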
# Kir21 block = Kir2.1 (mouse) channel inhibition | P35561 | HEK293-Kir2.1, FluxOR thallium flux fluorescence; hits give low values | B-score at 10 µM | 0.85% of 310,000 active | AID 1672;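 active = fluorescence ratio B-score at or below minus 3 SD of library scores, with starting-brightness B-score within 2 SD, cut at about -4.2 in these data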;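 note: channel flux triggered by added potassium and thallium sulfate stimulus; B-score of peak minus minimum fluorescence over baseline after thallium stimulus; more negative B-score means stronger Kir2.1 block with less thallium influx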
# hERG rescue = compounds protecting human hERG from proarrhythmic drug block; activation (rescue from dofetilide block), less the hit threshold, % at 10 µM; 0.51% of 310,000 active; AID 1511; CHO-hERG, FluxOR thallium flux, dofetilide IC70 present;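 active = activation above the mean of controls blocked by dofetilide plus 5 SD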;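 note: thallium influx through hERG after potassium depolarization seen as dye fluorescence rise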
# KCNK9 inh = blocks the human KCNK9 two-pore domain potassium channel; 1.2% of 310,000 active; B-score at 10 µM; AID 488922; HEK293 KCNK9, FluxOR thallium flux fluorescence; hits give low values;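 active = ratio B-score over 3 SD below the library mean, with starting fluorescence within 5 SD of its mean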;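 note: negative B-score means less thallium flux so channel inhibition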
# KCNK9 inh conf = confirmation of human KCNK9 potassium channel inhibitors; 43% of 4,900 active; shares compounds with KCNK9 inh; inhibition, % at 10 µM; HEK293 KCNK9 cells, FluxOR thallium flux fluorescence;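 active = thallium signal inhibited by more than 5 SD of the compound-free buffer control wells, on both duplicate plates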
# Kir2-1 spec = tests whether KCNK9 modulators also affect mouse Kir2.1 | shares compounds with KCNK9 inh | 4% of 4,900 active | Kir2.1 cells, FluxOR thallium flux fluorescence | inhibition, % at 10 µM;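 active = thallium signal drop more than 5 SD beyond the mean of the no-compound control wells, seen in both duplicate plates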;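 note: signal is fluorescence rise after thallium addition divided by baseline fluorescence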
# HEK293 Tl ctr = second counter-screen for KCNK9 modulators: effect in non-induced cells | shares compounds with KCNK9 inh | inhibition, % at 10 µM | non-induced KCNK9-HEK293, FluxOR thallium flux | AID 492997 | 40% of 4,900 active;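 active = thallium signal drop beyond 5 SD of the untreated control mean, on both duplicate plates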
# KCNK3 confirm = confirmation of human KCNK3 two-pore domain potassium channel inhibitors | shares compounds with KCNK3 block | CHO-KCNK3 thallium flux, FluxOR fluorescence; 0% buffer, 100% carvedilol maximal block | AID 651638 | 99% of 2,400 active | ratio percent of control, % at 10 µM;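 active = ratio percent of control, averaged over triplicates, above buffer control mean plus 5 SD, cut at about 64% in these data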;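 note: ratio is the fluorescence rise from min to max over baseline after thallium stimulus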
# KCNK3 noninduced = counter-screen for KCNK3 inhibitors: effect in non-induced cells. shares compounds with KCNK3 block. non-induced KCNK3 parental cells, FluxOR thallium flux; hits give low values. thallium flux ratio (lower = more inhibition) at 10 µM. 40% of 2,400 active. AID 651747;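 active = thallium flux ratio, averaged over three wells, more than 5 SD below the buffer control mean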;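 note: host cells are CHO cells without KCNK3 induction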
# Hits are given with their value; . = inactive; / = no result given. Shown are actives, neighbours in structure and some others; about 3.8% of the full set was active somewhere.
SMILES,KCNQ1 block,KCNK3 block,KCNQ1 act,Kir21 block,hERG rescue,KCNK9 inh,KCNK9 inh conf,Kir2-1 spec,HEK293 Tl ctr,KCNK3 confirm,KCNK3 noninduced
O=C(Cc1noc2ccccc12)NNC(=S)Nc1ccc(Cl)cc1,.,.,.,.,.,.,/,/,/,/,/
CCOc1ccc(OCCSc2nnnn2C2CCCCC2)cc1,.,-12,.,.,.,-14,68%,.,44%,118,0.16
COc1ccc(S(=O)(=O)N2CCCCCC2)cc1C(=O)N(C)Cc1ccc(C)cc1,.,.,.,.,.,.,.,.,.,/,/
Cc1ccc(S(=O)(=O)c2c(CO)c(-c3ccccc3)nn2C)cc1,.,.,.,.,.,.,/,/,/,/,/
CCN(CC(=O)Nc1ccccc1C(F)(F)F)C(=O)c1ccccc1Sc1ccccc1C#N,/,.,/,/,/,/,/,/,/,/,/
CCC/C(O)=C1\C(=O)CCCC1=NCCc1c(C)[nH]c2ccc(C)cc12,.,.,.,.,.,.,/,/,/,/,/
COc1cccc(-c2nn(C)c3sc(C(=O)NCc4ccc5c(c4)OCO5)cc23)c1,.,-11,.,.,.,-13,58%,.,24%,99,.
CC(C)C(c1nnnn1C(C)(C)C)N1CCN(c2cccc(Cl)c2)CC1 (configuration not stated),.,-10,.,.,.,-12,58%,.,36%,126,0.15
CCOC(=O)CNC(=O)C12CC3CC(C1)CC(c1ccc(C)cc1)(C3)C2,.,.,.,.,.,.,.,.,.,/,/
Cc1nc(N2CCN(C(=O)c3cccs3)CC2)c2c3c(sc2n1)CCCC3,.,-10,.,.,.,.,/,/,/,92,.
COc1ccccc1N1CCN(C2CCCN(S(=O)(=O)c3ccc(C)cc3)C2)CC1 (configuration not stated),.,.,.,.,.,.,/,/,/,/,/
CSC(=NC#N)N1CCN(C(c2ccccc2)c2ccccc2)CC1,.,.,.,.,.,-9.8,39%,.,35%,123,.
CCOC(=O)c1ccccc1NC(=O)COC(=O)CC1CCCCC1,.,-9.7,.,.,.,.,/,/,/,105,0.15
CN(C)CC/C=C1\c2ccccc2Sc2cc(F)c(Cl)cc21,.,.,.,-4.8,.,.,.,49%,.,/,/
Cc1cnc(C(=O)OC(C(=O)c2c[nH]c3ccccc23)c2ccccc2)cn1 (configuration not stated),.,-10.6,.,.,.,-19.7,78.5%,.,35.0%,108.0,.
Cc1nnc(NC(=O)CSc2nnnn2Cc2ccccc2)s1,.,.,.,.,.,.,/,/,/,/,/
S=C(c1c[nH]c2ccc(Br)cc12)N1CCOCC1,.,.,.,.,.,-8.7,50%,.,.,/,/
O=C(Cn1nc(-c2ccccc2)nc1-c1ccccc1)OC1CCCCC1,.,-10,.,.,.,.,/,/,/,104,.
COc1ccccc1C(=O)Oc1ccc(C(C)C)cc1,.,.,.,.,.,.,.,.,30%,/,/
COc1ccc(/C=C/C(=O)c2ccccc2)cc1COc1ccccc1F,.,-12,.,.,.,-12,50%,.,32%,/,/
CCOc1ccc(NS(=O)(=O)c2ccc(C(=O)N3CCCC(C)C3)cc2)cc1 (configuration not stated),.,.,.,.,.,.,.,.,.,/,/
CCOC(=O)C1CCCN(C(=O)c2cc(Nc3ccc(OC)c(OC)c3)nc3ccccc23)C1 (configuration not stated),.,.,.,.,.,.,/,/,/,/,/
Cc1c(Nc2cc(N3CCOCC3)c3nonc3c2[N+](=O)[O-])c(=O)n(-c2ccccc2)n1C,.,/,.,.,.,.,/,/,/,/,/
CCOP(=O)(OCC)c1nc(-c2ccc(Br)cc2)oc1N1CCCCC1,.,-10,.,.,.,.,/,/,/,102,.
CC(=C/c1ccc(C(C)C)cc1)/C=N/NC(=O)CSc1ccccn1,.,.,.,.,.,-19.7,60.5%,.,45.0%,/,/
SMILES,KCNQ1 block,KCNK3 block,KCNQ1 act,Kir21 block,hERG rescue,KCNK9 inh,KCNK9 inh conf,Kir2-1 spec,HEK293 Tl ctr,KCNK3 confirm,KCNK3 noninduced
CCOc1ccccc1C(=O)Nc1cc2c(cc1N1CCCC1)n(CC)c(=O)n2CC,.,-8.78,.,.,.,-13.9,51.0%,.,22.5%,101.0,.
CC1(C)Oc2ccc3ccc(=O)oc3c2/C(=C/Nc2ccccc2)C1=O,.,-10.5,.,.,.,-11.8,55.5%,.,.,109.7,.
CCC1CCCCN1S(=O)(=O)c1ccc(NC(=O)c2cccs2)cc1 (configuration not stated),.,-11,.,.,.,-8.3,52%,.,28%,107,.
CCc1ccc(C(=O)c2cnc3ccc(OC)cc3c2N2CCN(CC)CC2)cc1,.,.,.,.,.,.,.,.,.,/,/
COc1ccc(OC)c2c1C(=O)C(Cl)=C(Cl)C2=O,10,-8.87,.,-4.35,.,-9.76,58.0%,41.0%,87.0%,150.7,0.089
CCOCCCNC(=O)c1ccc2c(c1)ncn2-c1cccc(C)c1,.,.,.,.,.,.,/,/,/,/,/
COc1ccc(/C=N/NC(=O)c2cccs2)c2ccccc12,.,-11,.,.,.,.,/,/,/,115,0.15
Cc1cc(C(=O)Nc2cc(S(C)(=O)=O)ccc2Cl)no1,.,.,.,.,.,.,/,/,/,/,/
O=C(N/N=C/c1ccccc1F)NC12CC3CC(CC(C3)C1)C2,.,.,.,.,.,.,/,/,/,/,/
CCOc1ccc(Br)cc1S(=O)(=O)N1CCSC1,.,-9,.,-5,.,.,/,/,/,88,.
Cc1ccccc1-c1nnn(Cc2ccc(F)cc2Cl)n1,.,-9,.,.,.,.,/,/,/,101,.
COC(=O)c1ccc(S(=O)(=O)N2CCc3ccccc32)cc1,.,.,.,.,.,.,/,/,/,/,/
NC(=O)CSc1nnc(-c2ccccc2Br)n1-c1cccc(C(F)(F)F)c1,.,.,.,.,.,.,/,/,/,/,/
CSc1ccc(Cl)c(C(=O)NCCOc2cc(C(C)C)ccc2C)c1,.,-10,.,.,.,-20,72%,.,38%,128,0.13
